Laboratory results from ChEMBL document CHEMBL1159390, “Plakortides M and N, bioactive polyketide endoperoxides from the Caribbean marine sponge Plakortis halichondrioides” (J Nat Prod, 2003).
Calls of active or inactive are those of the source. The calls are words filed in the database; no cut-off is given here.

Experiments:
[1] = test system: Mycobacterium tuberculosis; assay: Antitubercular activity against Mycobacterium tuberculosis H37Rv at 6.25 ug/mL; type: functional, organism-based
[2] = test system: Plasmodium falciparum; assay: Antimalarial activity against Plasmodium falciparum; type: functional, organism-based
[3] = test system: CCRF-CEM; assay: Cytotoxicity against human CCRF-CEM cells; type: functional, cell-based
Method in brief: (§1)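 Tested in the NCI in vitro antitumor screen of 60 human tumour cell lines, after a prior NCI three-cell-line, one-dose primary anticancer assay.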

[4] = test system: UO-31; assay: Cytotoxicity against human UO31 cells; type: functional, cell-based; method in brief: as §1
[5] = test system: ACHN; assay: Cytotoxicity against human ACHN cells; type: functional, cell-based; method in brief: as §1
[6] = test system: NCI/ADR-RES; assay: Cytotoxicity against human NCI/ADR-RES cells; type: functional, cell-based; method in brief: as §1
[7] = test system: IGROV-1; assay: Cytotoxicity against human IGROV1 cells; type: functional, cell-based; method in brief: as §1
[8] = test system: HOP-62; assay: Cytotoxicity against human HOP62 cells; type: functional, cell-based; method in brief: as §1
[9] = test system: MCF7; assay: Cytotoxicity against human MCF7 cells; type: functional, cell-based; method in brief: as §1
[10] = test system: HT-29; assay: Cytotoxicity against human HT-29 cells; type: functional, cell-based; method in brief: as §1
[11] = test system: M14; assay: Cytotoxicity against human M14 cells; type: functional, cell-based; method in brief: as §1
[12] = test system: 786-0; assay: Cytotoxicity against human 786-0 cells; type: functional, cell-based; method in brief: as §1
[13] = test system: SF-539; assay: Cytotoxicity against human SF539 cells; type: functional, cell-based; method in brief: as §1
[14] = test system: NCI-H460; assay: Cytotoxicity against human NCI-H460 cells; type: functional, cell-based; method in brief: as §1
[15] = test system: LOX IMVI; assay: Cytotoxicity against human LOXIMVI cells; type: functional, cell-based; method in brief: as §1
[16] = test system: DU-145; assay: Cytotoxicity against human DU145 cells; type: functional, cell-based; method in brief: as §1
[17] = test system: HCT-116; assay: Cytotoxicity against human HCT116 cells; type: functional, cell-based; method in brief: as §1
[18] = test system: OVCAR-3; assay: Cytotoxicity against human OVCAR-3 cells; type: functional, cell-based; method in brief: as §1
[19] = test system: SR; assay: Cytotoxicity against human SR cells; type: functional, cell-based; method in brief: as §1
[20] = test system: A549; assay: Cytotoxicity against human A549 cells; type: functional, cell-based; method in brief: as §1
[21] = test system: SK-MEL-2; assay: Cytotoxicity against human SK-MEL-2 cells; type: functional, cell-based; method in brief: as §1
[22] = test system: PC-3; assay: Cytotoxicity against human PC3 cells; type: functional, cell-based; method in brief: as §1
[23] = test system: COLO 205; assay: Cytotoxicity against human COLO205 cells; type: functional, cell-based; method in brief: as §1
[24] = test system: SF-295; assay: Cytotoxicity against human SF295 cells; type: functional, cell-based; method in brief: as §1
[25] = Cytotoxicity against human […] cells; type: functional, cell-based; method in brief: as §1
[26] = test system: SK-OV-3; assay: Cytotoxicity against human SKOV3 cells; type: functional, cell-based; method in brief: as §1
[27] = test system: T47D; assay: Cytotoxicity against human T47D cells; type: functional, cell-based; method in brief: as §1
[28] = test system: U-251; assay: Cytotoxicity against human U251 cells; type: functional, cell-based; method in brief: as §1

Compound	Activity [1]	IC50 [3]	IC50 [4]	IC50 [5]	IC50 [6]	IC50 [7]	IC50 [8]	IC50 [9]	IC50 [10]	IC50 [11]	IC50 [12]	IC50 [13]	IC50 [14]	IC50 [15]	IC50 [16]	IC50 [17]	IC50 [18]	IC50 [19]	IC50 [20]	IC50 [21]	also measured
CC/C=C/[C@H](CC)C/C(=C/[C@@]1(CC)C[C@H](CC)[C@H](CC(=O)OC)OO1)CC	inactive	–	–	–	–	–	–	–	–	–	–	–	–	–	–	–	–	–	–	–	IC50 [2]: ≥ 50 µg/mL
CC/C=C/[C@H](CC)C/C=C/[C@@]1(CC)C[C@H](CC)[C@H](CC(=O)OC)OO1	inactive	–	–	–	–	–	–	–	–	–	–	–	–	–	–	–	–	–	–	–	–
CC/C=C/[C@H](CC)C/C=C/[C@@]1(CC)C[C@H](CC)[C@H](CC(=O)O)OO1 [PLAKORTIDE M]	–	200 nM	1400 nM	1700 nM	1800 nM	600 nM	1600 nM	2900 nM	1400 nM	6800 nM	1600 nM	1800 nM	1800 nM	500 nM	1900 nM	2000 nM	2000 nM	400 nM	1800 nM	11100 nM	IC50 [22]: 1600 nM; IC50 [23]: 1500 nM; IC50 [24]: 1800 nM; IC50 [25]: 1300 nM; IC50 [26]: 1300 nM; IC50 [27]: 2200 nM; IC50 [28]: 1700 nM
CC/C=C/[C@H](CC)C/C(=C/[C@@]1(CC)C[C@H](CC)[C@H](CC(=O)O)OO1)CC [PLAKORTIDE N]	–	100 nM	10 nM	200 nM	400 nM	60 nM	900 nM	1800 nM	500 nM	1600 nM	1300 nM	1500 nM	200 nM	30 nM	400 nM	400 nM	1100 nM	100 nM	100 nM	1700 nM	IC50 [22]: 300 nM; IC50 [23]: 1300 nM; IC50 [24]: 300 nM; IC50 [25]: < 10 nM; IC50 [26]: 1900 nM; IC50 [27]: 1300 nM; IC50 [28]: 500 nM
